Assay results published in paper PMC2413043 (The Journal of Experimental Medicine, 2008).
Several values for one entry are separate records, joined by “and”; a condition that tells them apart may be missing. Equal values may be shown once. Entries after “also recorded” stand apart in the source; their conditions may differ.

Key:
[1] = tested on: RAW macrophages; test: Cytotoxicity of MAPK inhibitors; assay type: cell-based, mouse; details: unpublished data
[2] = tested on: p300 HAT domain; test: In vitro acetylation of MKP-1 docking domain peptides by p300; assay type: biochemical; details: recombinant p300 HAT domain, labelled acetyl-CoA, 30°C 10 min, autoradiography
[3] = tested on: NOS2; test: NOS2 protein levels by immunoblot in RAW cells; assay type: cell-based, mouse; details: macrophages, TLR agonist 16 h
Method in brief: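 RAW 264.7 cells were handled in two ways. For agonist response, cells were exposed to the TLR agonists PGN, poly(I:C), LPS or E. coli for 16 h, with or without TSA. For TSA dose-response, cells were pretreated with increasing TSA for 1 h, then given LPS 100 ng/ml for 6 h, with ERα as the blot control. In both, lysates were immunoblotted for NOS2.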

[4] = tested on: phospho-p38; test: Dephosphorylation of recombinant phospho-p38 by recombinant MKP-1; assay type: biochemical; details: for dephosphorylation of phospho-p38, without p300: recombinant MKP-1, immunoblot; for dephosphorylation of phospho-p38, effect of adding p300: recombinant MKP-1 acetylated with p300, immunoblot
Method in brief: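 Recombinant His-MKP-1 made from pRSET-His-MKP-1 by in vitro transcription and translation. It was incubated with recombinant p300 and cold acetyl-CoA, or with control. It was then incubated with recombinant phospho-p38, and remaining phospho-p38 was detected by immunoblotting.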

[5] = tested on: p38; test: Phospho-p38 in MKP-1 KO MEFs rescued with MKP-1; assay type: cell-based, mouse; details: 4-HT, then LPS and TSA 1 h
Method in brief: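 MKP-1−/− fibroblasts were immortalized with SV40 T-antigen and transfected with MKP-1(WT)-ERα or MKP-1(K57R)-ERα. Expression was induced with 200 nM 4-hydroxytamoxifen, then cells were treated with LPS and TSA for 1 h. Lysates were immunoblotted for phospho-p38, total p38 and the ER tag.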

[6] = tested on: HEK293 cells; test: Acetylation of HA-MKP-1 in HEK293 cells; assay type: cell-based; details: IP acetyl-lysine, blot HA
[7] = tested on: TNF-α; test: LPS-induced TNF-α RNA in MKP-1 KO MEFs rescued with MKP-1; assay type: cell-based, mouse; details: 4-HT, then LPS and TSA 1 h; RT-PCR
[8] = MKP-1 catalytic; assay type: biochemical; details: OMFP, A 477 nm, 30°C, 0–40 min, n = 2 ± SD
Method in brief: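 Recombinant MKP-1 (0.66 μg) was acetylated or not with recombinant p300 HAT (2.5 μg) and 5 μl of 1 mM acetyl-CoA stock for 30 min at 30°C. Recombinant p38 (2 μg) or control was added for 1 h at 30°C. The substrate 3-O-methylfluorescein phosphate was then added and A477 nm monitored at 30°C. n = 2, ± SD.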

Q: With `C[S+]([O-])c1ccc(-c2nc(-c3ccncc3)c(-c3ccc(F)cc3)[nH]2)cc1` (centres unmarked) [SB203580] as the molecule, how does the cytotoxicity [1] read?
A: not cytotoxic

Q: With `Oc1c2ccccc2c2c3c(cccc13)N=N2` [SP600125] as the molecule, how does the cytotoxicity [1] read?
A: not cytotoxic

Q: With `N#CC(=C(/N)Sc1ccccc1N)/C(C#N)=C(/N)Sc1ccccc1N` [U0126] as the molecule, how does the cytotoxicity [1] read?
A: not cytotoxic

Q: Which “acetylation of peptide by p300” value [2] does the source give for “RFSTIVRRRAKGAMGLEHIVPNAELRGRLLA [MKP-1(47–76)(WT)]” here?
A: p300 acetylates MKP-1(47–76)

Q: For “RFSTIVRRRARGAMGLEHIVPNAELRGRLLA [MKP-1(47–76)(K57R)]”, which “acetylation of peptide by p300” value [2] is on record?
A: p300 cannot acetylate MKP-1(47–76)(K57R)

Q: Which “NOS2 expression, activation by TLR agonist alone” value [3] does the source give for peptidoglycan here?
A: can activate NOS2 expression in macrophages

B1: MKP-1(WT): recombinant or ectopically expressed wild-type MKP-1 (protein)
chain: MVMEVGILDAGGLRALLREGAAQCLLLDCRSFFAFNAGHIAGSVNVRFSTIVRRRAKGAMGLEHIVPNAELRGRLLAGAYHAVVLLDERSASLDGAKRDGTLALAAGALCREARSTQVFFLQGGYEAFSASCPELCSKQSTPTGLSLPLSTSVPDSAESGCSSCSTPLYDQGGPVEILSFLYLGSAYHASRKDMLDALGITALINVSANCPNHFEGHYQYKSIPVEDNHKADISSWFNEAIDFIDSIKDAGGRVFVHCQAGISRSATICLAYLMRTNRVKLDEAFEFVKQRRSIISPNFSFMGQLLQFESQVLAPHCSAEAGSPAMAVLDRGTSTTTVFNFPVSIPVHPTNSALNYLKSPITTSPSC
modifications: left off: ERα ligand-binding domain, end not stated, kept
Q: With B1 as the molecule, how does the “dephosphorylation of phospho-p38, without p300” value [4] read?
A: reduces phosphorylation of p38

Q: What about the “dephosphorylation of phospho-p38, effect of adding p300” value [4] of the same molecule?
A: further decrease in phosphorylation of p38

Q: What about the “effect of TSA on phospho-p38 in MKP-1 KO MEFs after ectopic expression” value [5] of the same molecule?
A: restores the ability of TSA to decrease phospho-p38 levels

B2: HA-MKP-1(K57R) (protein, UniProt P28562 1-367, looked up, variant K57R)
Dual specificity protein …: MVMEVGTLDAGGLRALLGERAAQCLLLDCRSFFAFNAGHIAGSVNVRFSTIVRRRARGAMGLEHIVPNAELRGRLLAGAYHAVVLLDERSAALDGAKRDGTLALAAGALCREARAAQVFFLKGGYEAFSASCPELCSKQSTPMGLSLPLSTSVPDSAESGCSSCSTPLYDQGGPVEILPFLYLGSAYHASRKDMLDALGITALINVSANCPNHFEGHYQYKSIPVEDNHKADISSWFNEAIDFIDSIKNAGGRVFVHCQAGISRSATICLAYLMRTNRVKLDEAFEFVKQRRSIISPNFSFMGQLLQFESQVLAPHCSAEAGSPAMAVLDRGTSTTTVFNFPVSIPVHSTNSALSYLQSPITTSPSC
modifications: HA tag
Q: With B2 as the molecule, how does the “acetylation of HA-MKP-1 in cells in response to LPS and TSA” value [6] read?
A: MKP-1(K57R) is not

B3: MKP-1(K57R) (protein, UniProt P28562 1-367, looked up, variant K57R)
Dual specificity protein …: MVMEVGTLDAGGLRALLGERAAQCLLLDCRSFFAFNAGHIAGSVNVRFSTIVRRRARGAMGLEHIVPNAELRGRLLAGAYHAVVLLDERSAALDGAKRDGTLALAAGALCREARAAQVFFLKGGYEAFSASCPELCSKQSTPMGLSLPLSTSVPDSAESGCSSCSTPLYDQGGPVEILPFLYLGSAYHASRKDMLDALGITALINVSANCPNHFEGHYQYKSIPVEDNHKADISSWFNEAIDFIDSIKNAGGRVFVHCQAGISRSATICLAYLMRTNRVKLDEAFEFVKQRRSIISPNFSFMGQLLQFESQVLAPHCSAEAGSPAMAVLDRGTSTTTVFNFPVSIPVHSTNSALSYLQSPITTSPSC
Q: For B3, which “dephosphorylation of phospho-p38, without p300” value [4] is on record?
A: can decrease the phosphorylation of p38

Q: And the “dephosphorylation of phospho-p38, effect of adding p300” value [4]?
A: no further effect on MKP-1 dephosphorylation of p38

Q: And the “effect of TSA on phospho-p38 in MKP-1 KO MEFs after ectopic expression” value [5]?
A: cannot restore the effects of TSA upon phospho-p38

Q: What about the “effect of TSA on LPS-induced TNF-α in MKP-1 KO MEFs after ectopic expression” value [7] of the same molecule?
A: not with MKP-1(K57R)

B4: MKP-1: Recombinant MKP-1, acetylated or not with p300 and acetyl-CoA (protein, UniProt P28562 1-367, looked up)
Dual specificity protein …: MVMEVGTLDAGGLRALLGERAAQCLLLDCRSFFAFNAGHIAGSVNVRFSTIVRRRAKGAMGLEHIVPNAELRGRLLAGAYHAVVLLDERSAALDGAKRDGTLALAAGALCREARAAQVFFLKGGYEAFSASCPELCSKQSTPMGLSLPLSTSVPDSAESGCSSCSTPLYDQGGPVEILPFLYLGSAYHASRKDMLDALGITALINVSANCPNHFEGHYQYKSIPVEDNHKADISSWFNEAIDFIDSIKNAGGRVFVHCQAGISRSATICLAYLMRTNRVKLDEAFEFVKQRRSIISPNFSFMGQLLQFESQVLAPHCSAEAGSPAMAVLDRGTSTTTVFNFPVSIPVHSTNSALSYLQSPITTSPSC
modifications: optionally acetylated
Q: For B4, which “phosphatase activity, effect of recombinant p38” value [8] is on record?
A: increases the phosphatase activity of MKP-1

Q: And the “increase of phosphatase activity by acetylation in the presence of p38” value ([8]; p300 and acetyl-CoA 30 min at 30°C, then p38 1 h at 30°C)?
A: ~125% and > 100%

Q: And the “phosphatase activity, effect of acetylation without p38” value ([8]; p300 and acetyl-CoA)?
A: negligible effect on phosphatase activity; also recorded: does not affect phosphatase activity of the enzyme alone
